The subject of data set [1] is Echinochloa crus-galli. As to the kind of experiment: Herbicidal activity against Echinochloa crus-galli (barnyard grass) assessed as inhibition of root growth at […] measured 7 days post treatment. Format: functional. On the set-up: dose or concentration left out as unconfirmed. To be noted: 168 h, read-out: GI.
Data set [2] concerns Digitaria sanguinalis. As to the kind of experiment: Herbicidal activity against Digitaria sanguinalis (hairy crabgrass) assessed as inhibition of fresh weed plant weights at 600 g ai/ha using pre-emergence treatment protocol under greenhouse conditions relative to untreated control. Format: functional. The essentials:
(§1)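 Pre-emergence test in plastic pots kept in a greenhouse at 22-25 °C. Fresh weight of aerial plant parts was measured 20 days later, and percent inhibition calculated relative to water-sprayed controls. Metolachlor served as the positive control. Three replicates were run per concentration.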

The test system of data set [3] is Echinochloa crus-galli. Kind of data set: Herbicidal activity against Echinochloa crus-galli (barnyard grass) assessed as inhibition of fresh weed plant weights at 600 g ai/ha using pre-emergence treatment protocol under greenhouse conditions relative to untreated control. Type of data set: functional. The essentials: as §1
Data set [4] concerns Portulaca oleracea. As to the kind of experiment: Herbicidal activity against Portulaca oleracea assessed as inhibition of root growth at […] measured 7 days post treatment. Type of data set: functional. On the set-up: dose or concentration left out as unconfirmed. To be noted: 168 h, read-out: GI.
The subject of data set [5] is Echinochloa crus-galli. As to the kind of experiment: Herbicidal activity against Echinochloa crus-galli (barnyard grass) assessed as inhibition of shoot growth at […] measured 7 days post treatment. The note with it: 168 h, read-out: GI. On the set-up: dose or concentration left out as unconfirmed. Type of data set: functional.
Data set [6] concerns Portulaca oleracea. As to the kind of experiment: Herbicidal activity against Portulaca oleracea assessed as inhibition of shoot growth at […] measured 7 days post treatment. Type of data set: functional. The note with it: 168 h, read-out: GI. The essentials: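 Petri-dish agar assay. A 10 g/L stock of compound in acetone was mixed into molten agar; the untreated control was agar without compound. Seeds were placed on the agar surface and the cups were covered with glass lids. Incubation was 25 ± 1 °C, 50-55% RH, 12 h light/12 h dark, for 7 days. Root and shoot lengths were measured and growth inhibition calculated against the control, in three replicates.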

The subject of data set [7] is Portulaca oleracea. As to the kind of experiment: Herbicidal activity against Portulaca oleracea assessed as inhibition of fresh weed plant weights at 300 g ai/ha using pre-emergence treatment protocol under greenhouse conditions relative to untreated control. Type of data set: functional. The essentials:
as §1

Data set [8] deals with Eleusine indica. As to the kind of experiment: Herbicidal activity against Eleusine indica assessed as inhibition of fresh weed plant weights at 600 g ai/ha using pre-emergence treatment protocol under greenhouse conditions relative to untreated control. Format: functional. The essentials: as §1
Data set [9] has as its system Eleusine indica. As to the kind of experiment: Herbicidal activity against Eleusine indica assessed as inhibition of fresh weed plant weights at 150 g ai/ha using pre-emergence treatment protocol under greenhouse conditions relative to untreated control. Type of data set: functional. The essentials: as §1
Data set [10] deals with Digitaria sanguinalis. As to the kind of experiment: Herbicidal activity against Digitaria sanguinalis (hairy crabgrass) assessed as inhibition of fresh weed plant weights at 300 g ai/ha using pre-emergence treatment protocol under greenhouse conditions relative to untreated control. Type of data set: functional. The essentials: as §1
In data set [11] the test system is Eleusine indica. Kind of data set: Herbicidal activity against Eleusine indica assessed as inhibition of fresh weed plant weights at 300 g ai/ha using pre-emergence treatment protocol under greenhouse conditions relative to untreated control. Type of data set: functional. The essentials: as §1
In data set [12] the test system is Portulaca oleracea. Kind of data set: Herbicidal activity against Portulaca oleracea assessed as inhibition of fresh weed plant weights at 600 g ai/ha using pre-emergence treatment protocol under greenhouse conditions relative to untreated control. Format: functional. The essentials:
as §1

Another data set deals with Convolvulus arvensis. As to the kind of experiment: Herbicidal activity against Convolvulus arvensis assessed as inhibition of fresh weed plant weights at 1404 g ai/ha using pre-emergence treatment protocol under field trials conditions measured 30 days post soil treatment relative to untreated control. Format: functional. To be noted: 720 h.
Data set [13] concerns Zea mays. Kind of data set: Toxicity against Zea mays var. SHEN DAN 17 (maize) assessed as inhibition of fresh weed plant weights at 600 g ai/ha using pre-emergence treatment protocol under greenhouse conditions relative to untreated control. Format: organism-based. The note with it: in vivo, other. The essentials: as §1
The test system of data set [14] is Digitaria sanguinalis. As to the kind of experiment: Herbicidal activity against Digitaria sanguinalis (hairy crabgrass) assessed as inhibition of fresh weed plant weights at 1404 g ai/ha using pre-emergence treatment protocol under field trials conditions measured 30 days post soil treatment relative to untreated control. To be noted: 720 h. Type of data set: functional.

For data set [15], the system named is Portulaca oleracea. Kind of data set: Herbicidal activity against Portulaca oleracea assessed as inhibition of fresh weed plant weights at 150 g ai/ha using pre-emergence treatment protocol under greenhouse conditions relative to untreated control. Format: functional. The essentials: as §1
Data set [16] relates to Eleusine indica. Kind of data set: Herbicidal activity against Eleusine indica assessed as inhibition of fresh weed plant weights at 1404 g ai/ha using pre-emergence treatment protocol under field trials conditions measured 30 days post soil treatment relative to untreated control. The note with it: 720 h. Format: functional.
The test system of data set [17] is Brassica rapa subsp. oleifera. As to the kind of experiment: Toxicity against Brassica rapa subsp. oleifera var. JING GUAN 1 assessed as inhibition of fresh weed plant weights at 600 g ai/ha using pre-emergence treatment protocol under greenhouse conditions relative to untreated control. Type of data set: organism-based. To be noted: in vivo, other. The essentials: as §1

The test system of data set [18] is Portulaca oleracea. Kind of data set: Herbicidal activity against Portulaca oleracea assessed as inhibition of fresh weed plant weights at 1404 g ai/ha using pre-emergence treatment protocol under field trials conditions measured 30 days post soil treatment relative to untreated control. Format: functional. The note with it: 720 h.
The test system of data set [19] is Echinochloa crus-galli. Kind of data set: Herbicidal activity against Echinochloa crus-galli (barnyard grass) assessed as inhibition of fresh weed plant weights at 150 g ai/ha using pre-emergence treatment protocol under greenhouse conditions relative to untreated control. Format: functional. The essentials:
as §1

Data set [20] deals with Brassica rapa subsp. oleifera. As to the kind of experiment: Toxicity against Brassica rapa subsp. oleifera var. JING GUAN 1 assessed as inhibition of fresh weed plant weights at 150 g ai/ha using pre-emergence treatment protocol under greenhouse conditions relative to untreated control. Format: organism-based. To be noted: in vivo, other. The essentials: as §1
For data set [21], the system named is Brassica rapa subsp. oleifera. Kind of data set: Toxicity against Brassica rapa subsp. oleifera var. JING GUAN 1 assessed as inhibition of fresh weed plant weights at 300 g ai/ha using pre-emergence treatment protocol under greenhouse conditions relative to untreated control. Format: organism-based. The note with it: in vivo, other. The essentials: as §1
Data set [22] concerns Echinochloa crus-galli. As to the kind of experiment: Herbicidal activity against Echinochloa crus-galli (barnyard grass) assessed as inhibition of fresh weed plant weights at 300 g ai/ha using pre-emergence treatment protocol under greenhouse conditions relative to untreated control. Format: functional. The essentials:
as §1

Data set [23] relates to Echinochloa crus-galli. Kind of data set: Herbicidal activity against Echinochloa crus-galli (barnyard grass) assessed as inhibition of fresh weed plant weights at 1404 g ai/ha using pre-emergence treatment protocol under field trials conditions measured 30 days post soil treatment relative to untreated control. Format: functional. The note with it: 720 h.
The subject of data set [24] is Zea mays. As to the kind of experiment: Toxicity against Zea mays var. SHEN DAN 17 (maize) assessed induction of crop injury at 1404 g ai/ha using pre-emergence treatment protocol under field trials conditions measured 30 days post soil treatment. Format: organism-based. To be noted: in vivo, other, 720 h.
Data set [25] deals with Zea mays. Kind of data set: Toxicity against Zea mays var. SHEN DAN 17 (maize) assessed as inhibition of fresh weed plant weights at 300 g ai/ha using pre-emergence treatment protocol under greenhouse conditions relative to untreated control. The note with it: in vivo, other. Format: organism-based. The essentials:
as §1

Data set [26] deals with Digitaria sanguinalis. As to the kind of experiment: Herbicidal activity against Digitaria sanguinalis (hairy crabgrass) assessed as inhibition of fresh weed plant weights at 150 g ai/ha using pre-emergence treatment protocol under greenhouse conditions relative to untreated control. Format: functional. The essentials: as §1

Here are results for six compounds from ChEMBL document CHEMBL3046055, “Synthesis and herbicidal activity of novel N-(2,2,2)-trifluoroethylpyrazole derivatives” (J Agric Food Chem, 2010).

The structures appear in SMILES notation.

Broadly, the inhibition is the relative decrease from the control value, in per cent.

Turning to `Cc1nn(CC(F)(F)F)c(CSC2=NOC(C)(C)C2)c1Cl`, the figures for the inhibition of growth in the data set on Echinochloa crus-galli [1], in the data set on Portulaca oleracea [4] and with Echinochloa crus-galli [5] were 89%, 75% and 88%, respectively. For the same compound, the inhibition at 600 g/ha with Digitaria sanguinalis [2] was found to be 54%; in the data set on Echinochloa crus-galli [3], 81%. The inhibition of growth at 100000 µg/mL in the data set with Portulaca oleracea [6] was 54%.
`Cc1nn(CC(F)(F)F)c(CSC2=NOC(C)(C)C2)c1Br`: the inhibition of growth is 86% in the data set with Echinochloa crus-galli [1], 80% with Portulaca oleracea [4] and 88% with Echinochloa crus-galli [5]. Further, the inhibition at 600 g/ha in the data set with Digitaria sanguinalis [2] stood at 74%; in the data set with Echinochloa crus-galli [3] it was 82%. Further, in the data set with Portulaca oleracea [6], the inhibition of growth at 100000 µg/mL came out at 54%.
Turning to `Cc1nn(CC(F)(F)F)c(CSC2=NOC(C)(C)C2)c1I`, the values for the inhibition of growth in the data set on Echinochloa crus-galli [1], in the data set with Portulaca oleracea [4] and with Echinochloa crus-galli [5] were 86%, 81% and 89%, respectively. Further, the figures for the inhibition at 600 g/ha with Digitaria sanguinalis [2] and in the data set on Echinochloa crus-galli [3] were 54% and 100%, respectively. Besides, in the data set on Portulaca oleracea [6], the inhibition of growth at 100000 µg/mL turned out to be 62%.
`Cc1nn(CC(F)(F)F)c(CS(=O)(=O)C2=NOC(C)(C)C2)c1Br`: the inhibition of growth is 74% in the data set on Echinochloa crus-galli [1], 80% in the data set with Portulaca oleracea [4] and 81% in the data set on Echinochloa crus-galli [5]. The figures for the inhibition at 600 g/ha in the data set with Digitaria sanguinalis [2] and in the data set with Echinochloa crus-galli [3] were 79% and 100%, respectively. Further, the inhibition of growth at 100000 µg/mL in the data set with Portulaca oleracea [6] came to 62%.
For the compound `Cc1nn(CC(F)(F)F)c(CS(=O)(=O)C2=NOC(C)(C)C2)c1I`, the inhibition of growth in the data set with Echinochloa crus-galli [1] was determined as 63%; in the data set with Portulaca oleracea [4] it was 75%; in the data set with Echinochloa crus-galli [5] it was 84%. For the same compound, the inhibition at 600 g/ha in the data set on Digitaria sanguinalis [2] stood at 90%; with Echinochloa crus-galli [3] it was 100%. The inhibition of growth at 100000 µg/mL in the data set with Portulaca oleracea [6] is 62%.
Take `CCc1cccc(C)c1N(C(=O)CCl)C(C)COC` (configuration not stated) [METOLACHOR]: the inhibition at 300 g/ha in the data set on Portulaca oleracea [7] worked out at 57%; in the data set on Digitaria sanguinalis [10], 76%; in the data set on Eleusine indica [11], 98%; in the data set with Echinochloa crus-galli [22], 39%. For the same compound, the inhibition of growth in the data set on Echinochloa crus-galli [1] was 80%; in the data set with Portulaca oleracea [4] it was 74%; with Echinochloa crus-galli [5], 88%. Further, the inhibition at 600 g/ha in the data set on Digitaria sanguinalis [2] was 90%; in the data set with Echinochloa crus-galli [3] it was 50%; with Eleusine indica [8], 97%; with Portulaca oleracea [12] it was 60%. Moreover, the inhibition at 150 g/ha turned out to be 84% with Eleusine indica [9], 36% with Portulaca oleracea [15], 25% with Echinochloa crus-galli [19] and 43% in the data set on Digitaria sanguinalis [26]. For the same compound, the inhibition at 1404 g/ha with Convolvulus arvensis worked out at 47%; in the data set on Digitaria sanguinalis [14] it was 95%; with Eleusine indica [16], 99%; in the data set with Portulaca oleracea [18], 100%; in the data set on Echinochloa crus-galli [23] it was 100%. Further, the “inhibition (INH)” value in the data set on Zea mays [13] was found to be 2%; in [17] it was 11%; in data set [20], 0%; in [21], 9%; with Zea mays [25], 2%. In addition, the inhibition of growth at 100000 µg/mL in the data set with Portulaca oleracea [6] is 62%. This compound came in with an Activity in the data set with Zea mays [24] of 0%.
